This series deals with MS2 coat protein. Briefly: apparent Kd, MS2 coat protein; higher = weaker binding; RNA-MaP array; FMN 200 µM where present. An outline of the steps: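 Designs were transcribed by stalled E. coli RNA polymerase on Illumina sequencing-chip clusters. They were titrated with SNAP-549-labelled MS2 coat protein from 0.7 or 1.5 nM, doubling to 3 µM, without and then with constant ligand. Buffer: 100 mM Tris-HCl pH 7.5, 80 mM KCl, 4 mM MgCl2, BSA, DTT, yeast tRNA, Tween-20. Green signal was normalised to red-channel RNA signal and control-cluster median Fmax. Apparent Kd is the median of filtered per-cluster binding-curve fits.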

[1] abbreviates: designed as: ON switch for flavin mononucleotide, no ligand.
The mark [2] stands for this setting: ligand present: flavin mononucleotide, designed as: ON switch for flavin mononucleotide.
Setting [3] is: designed as: OFF switch for flavin mononucleotide, no ligand.
[4] abbreviates: ligand present: flavin mononucleotide, designed as: OFF switch for flavin mononucleotide.

With “GGACGACACAUUAACAUGAGGAUCACCCAUGUCUCUUGACAUGAGGAUAUGGAUCCUAAUUGGAUCCAGAAGGCAUGGUCGUCC”, the “apparent Kd” value by setting is: under setting [1], 1130 nM; under setting [2], 93.5 nM.

On to “CUAGACAUAUCAGGAUAUCAUCGCGUGGAUUAACCCUGUGAUUACAUGAGGAUCACCCAUGUGCUUGAGAAGGGAUUACUAUUU”, for which the “apparent Kd” value was 35.7 nM under setting [3] and 145 nM under setting [4].

As for “GAGCCUAAUGAGAAGGUGUGUAUAAAUUAUAUACAAGGAUAUCGGUCGAGCGUGUUGACAUGAGGAUCACCCAUGUUGAGGCUU”, the “apparent Kd” value turned out to be 7.86 nM under setting [1] and 5.29 nM under setting [2].

As to “GGAGCACAUAUUAACAUGAGGAUCACCCAUGUCAAAAGACAUGAGGAUAUGGAUCCGAAAAGGAUCCAGAAGGCAUGGUGCUCC”, the “apparent Kd” value runs as follows: under setting [1], 268 nM; under setting [2], 14.3 nM.

For “CGGCGCUGUCGAGAGGAUAUGCGGUGAUGGACAUGAGGAUCACCCAUGUUAGCGAUAGCAUCACGGUAGAAGGCUCUACGGCUGC”, the “apparent Kd” value is, setting by setting: under setting [1], 12 nM; under setting [2], 11.3 nM.

As to “AGCUACGUUUCGUAGCAGUGUCAUCGAGAAGGCCCUGACAUGAGGAUCACCCAUGUUGUUACAUGGGAGGAUAUCGAUGAUACA”, the “apparent Kd” value runs as follows: under setting [1], 12.6 nM; under setting [2], 4.9 nM.

For the sequence “GCGUUGUCAGGAUAUUAUCCGUGGACAAUAGUCAGACACGGUAAGAAGGGACAUGAGGAUCACCCAUGUCCUCA”, the “apparent Kd” value reads like this: under setting [3], 17.6 nM; under setting [4], 27.1 nM.

Take “GGUUACAUCGGAGGAUAUCAUGUAAAUACAUGAGGAUCACCCAUGUCGAUGGAGACAUCGGAGAUUGAGAAGGCCGAUGUACCG”: the “apparent Kd” value is, setting by setting: under setting [1], 170 nM; under setting [2], 7.97 nM.

For the sequence “UGUCGGAGCAGAGGAUAUUACAUGAGGAUCACCCAUGUAUGAACCAAUAGCUGGAAACAGCAAUGUAAGAAGGCUGCGCCGACA”, the “apparent Kd” value was 12.5 nM under setting [3] and 153 nM under setting [4].

With “UUUAUAAAGGUAGGAUAUUGUAUUAUAAUUAAAUAAGAAGGAUCUCACAUGAGGAUCACCCAUGUAAGAGGAUCACCCAUGUAU”, the “apparent Kd” value runs as follows: under setting [3], 8.68 nM; under setting [4], 9.25 nM.

“AAGAUACAUGAGGAUCACCCAUGUGAGGAUAUGUGUAUCCCUAAAAAAGUGUGGGACCACAGAAGGUACUUGGA”: the “apparent Kd” value runs as follows: under setting [3], 61.7 nM; under setting [4], 55.4 nM.

Turning to “UGUAUGUAGGCAGGAUAUACAUGAAUAUAUAUGAUGUAGUAUGAUGUAACAUGAGGAUCACCCAUGUAGAAGGGCCAGUGUAUG”, the “apparent Kd” value under setting [3] stood at 77.8 nM and the “apparent Kd” value under setting [4] is 129 nM.

For “GGGUACAUCGGAGGAUAUCAUGGAAAUACAUGAGGAUCACCCAUGUCGAUGGAGACAUCGGAGAUUGAGAAGGCCGAUGUACCG”, the “apparent Kd” value by setting is: under setting [1], 27.3 nM; under setting [2], 6.38 nM.

For “AAAAAAUAAGGAUAUACAUUUCGGGAAAUUUUUACAAAAAAACAUGAGGAUCACCCAUGUAGAAGGUAUAAAAA”, the “apparent Kd” value is, setting by setting: under setting [3], 23.2 nM; under setting [4], 20.1 nM.

Take “AUAUAUAUUUAGAAGGACAUGAGGAUCACCCAUGUCGCUGGGCCCGGGAAACCGGGCCCGGCCAUGUAGGAUAUAGAUAUAUAU”: the “apparent Kd” value amounted to 6.72 nM under setting [3] and 9.5 nM under setting [4].

Consider “GCGUCAGAAUUAAUUGUGACAUACAGAAGGCAAUAUUAAGGUUAAGACAUGAGGAUCACCCAUGUUGAGGAUAUGUAGUGACGC”, for which the “apparent Kd” value is, setting by setting: under setting [3], 8.9 nM; under setting [4], 15.8 nM.

On to “CAGUCUACAGGAUAUACAUGAGGAUCACCCAUGUGUAUCAACCUUCUGUAAUCCACAUGUAGAAGGGUAGACUG”, for which the “apparent Kd” value under setting [3] turned out to be 14.8 nM and the “apparent Kd” value under setting [4] came out at 13.5 nM.

For the sequence “GUGGUGCUAAAGAAGCACAUGAGGAUCACCCAUGUGCCGACACAGGAUAUCGACCGCGUUGGCGUCGAGAAGGGUGAGCCUACU”, the “apparent Kd” value reads like this: under setting [1], 63.4 nM; under setting [2], 34.4 nM.

“AGAUUUCAUGAGGAUAUCGUAUUAGAUUUAUUGCGAGAAGGCAUGACAUGAGGAUCACCCAUGUAGUGUUGGUU”: the “apparent Kd” value by setting is: under setting [3], 49.3 nM; under setting [4], 96.6 nM.

Regarding “GGAGCAUACAUUAACAUGAGGAUCACCCAUGUCAAAAGACAUGAGGAUAUGGAUCCGAAAAGGAUCCAGAAGGCAUGGUGCUCC”, the “apparent Kd” value by setting is: under setting [1], 173 nM; under setting [2], 11.5 nM.

Regarding “GGGUGACAUGAGGAUCACCCAUGUCAGGAUAUGAUACUAUGUACUUCGGUACAUAGUAUCAGAAGGGACAUAAA”, the “apparent Kd” value under setting [3] stood at 104 nM and the “apparent Kd” value under setting [4] came out at 27.1 nM.

As to “CCUCCACAUUAGGAUAUCAUCAAACUAUUGUGAUGAGAAGGAAUGACAUGAGGAUCACCCAUGUUAUCGUGAUG”, the “apparent Kd” value is, setting by setting: under setting [3], 20.9 nM; under setting [4], 18.1 nM.

With “CCUUUACAUGAGGAUCACCCAUGUCAGGAUAUCCUGUGGUGUUGUCUCGGGCGACACAUGAGCCAGGAGAAGGGACGAAGGGAA”, the “apparent Kd” value under setting [3] is 49 nM and the “apparent Kd” value under setting [4] was 76.3 nM.

For “CGCUGUCACGCAGGAUAUGCAUUGGAUUACAAUGCAGAAGGGCGAUCACAUGAGGAUCACCCAUGUGUAGACAGUGAAGAAGAG”, the “apparent Kd” value runs as follows: under setting [1], 728 nM; under setting [2], 47.1 nM.

Take “UUUAAUUUGUAGAAGGACGACUAUUAAUAUUUCGUAGGAUAUACUAUUUACAUGAGGAUCACCCAUGUUUAAAUGGAACAAUGU”: the “apparent Kd” value by setting is: under setting [3], 8.35 nM; under setting [4], 12.4 nM.

For the sequence “UGAGCAUGAGGAUAUACAAGGCGUGCGUGAGCACGAGGUUUACAUGAGGAUCACCCAUGUAGAAGGCAUGUUCU”, the “apparent Kd” value came to 19.1 nM under setting [3] and 39.8 nM under setting [4].

Take “ACGUUCAAAGGAUAUACAUGAGGAUCACCCAUGUCCGUCAUGCAAGCGACGGUUUGCUGUAGAAGGUUGAACGC”: the “apparent Kd” value runs as follows: under setting [3], 22.4 nM; under setting [4], 114 nM.

“GCAUGUAAGCAGAAGGGCAGACAUUUUGAUGCUGCAGGAUAUGCAGAAUCAUAUCCACAUGAUAACAUGAGGAUCACCCAUGUA”: the “apparent Kd” value came to 19.9 nM under setting [3] and 24.3 nM under setting [4].

For the sequence “GCGUACAUAUCAGGAUAUCAUUGUAUUGUUUUACUCAGUGUAUACAUGAGGAUCACCCAUGUUCUUGAGAAGGGAUUACUACGC”, the “apparent Kd” value under setting [3] turned out to be 15.1 nM and the “apparent Kd” value under setting [4] was determined as 14.1 nM.

For the sequence “AUAAUGAGAGGAUAUACAUGAGGAUCACCCAUGUUAUUAUCACGUCGUGCUCCAUUACGUAGAAGGCUCAUUUA”, the “apparent Kd” value was determined as 22 nM under setting [3] and 84.1 nM under setting [4].

For “AAUAUACAUGAGGAUCACCCAUGUUUUGGUGUAUGAGGAUAUAAAAACAAUUACAUAAAAUUAGAAGGCAUAACUA”, the “apparent Kd” value reads like this: under setting [1], 28.2 nM; under setting [2], 24 nM.

Regarding “AAUUUAAUACAUGAGGAUCACCCAUGUAAUACUAGUAAGAUCUAGGAUAUCAGCUCGAUUAGAGCUGAGAAGGAGAUCACAUGU”, the “apparent Kd” value under setting [1] turned out to be 92.9 nM and the “apparent Kd” value under setting [2] amounted to 27.9 nM.

For “GUAGCUUAUGAGAAGGCGAUCAUGAAACAUGAUCGAGGAUAUCAUGUAAACAUGAGGAUCACCCAUGUAUGGGUAUUAUGCUAC”, the “apparent Kd” value is, setting by setting: under setting [1], 313 nM; under setting [2], 42.9 nM.

For the sequence “UGUGUGAGACAGGAUAUGCCGGUUGUAUUGCUGGUAGAAGGGUCUACAUGAGGAUCACCCAUGUGGCCGGUUGG”, the “apparent Kd” value under setting [3] came out at 18.6 nM and the “apparent Kd” value under setting [4] was found to be 23.2 nM.

As for “AGAAACUACGAGAAGGACAUGUGGUCCUUCAAUUACAUGAGGAUCACCCAUGUAGGAUAUCGUAGUUUCAGGAUCGUGAGAUCA”, the “apparent Kd” value under setting [3] was 12.7 nM and the “apparent Kd” value under setting [4] stood at 3.81 nM.

For the sequence “ACGACGAAAAUCGAACGAUGUAGCAGAAGGACAUGAGGAUCACCCAUGUAAAAUGUAACAGCCAUGUAGGAUAUGCUACAUCGA”, the “apparent Kd” value runs as follows: under setting [3], 40.9 nM; under setting [4], 272 nM.

Turning to “UGUUGUAAUACAGGAUAUAUAUUAUUUUUAUUUAUAGAAGGGUAAUCACAUGAGGAUCACCCAUGUAUAUACGAGGAAGAAGAG”, the “apparent Kd” value by setting is: under setting [1], 209 nM; under setting [2], 251 nM.

As for “CGCGAAAACAUAGGAUAUUGUUACAUGAGGAUCACCCAUGUCAACCAUGUAGCUCGAAUUGUUGUCAAGAAGGAUGAGGUCGCG”, the “apparent Kd” value runs as follows: under setting [1], 18.4 nM; under setting [2], 22 nM.

“CCGGUAUAGGAGGAUAUAGGAGUCGAUAGACACCUAGAAGGCCUGACAUGAGGAUCACCCAUGUGUCCUUCCGG”: the “apparent Kd” value came to 19.6 nM under setting [3] and 55.8 nM under setting [4].

Regarding “GGUACCUUCACAGGAUAUGCUAUGCUUUGCGUAGCAGAAGGGUGAUACAUGAGGAUCACCCAUGUGGUGCCAGGGCGUGAGCCC”, the “apparent Kd” value is, setting by setting: under setting [1], 283 nM; under setting [2], 278 nM.

“GCAUACAUUCGAGGAUAUCGGUGAACAAAUUAACGAGAAGGCGAUAUAAUUUUUAAACUUAUAGACAUGAGGAUCACCCAUGUA”: the “apparent Kd” value reads like this: under setting [1], 23.7 nM; under setting [2], 20.6 nM.

As to “UUAAUUAAUUAAUUGCAGAAUUACAUGAGGAUCACCCAUGUAUAGGAUAUCGUCAGGAAUACUGACGAGAAGGAUACAUACUGC”, the “apparent Kd” value was 17.9 nM under setting [3] and 26.6 nM under setting [4].

On to “UUUUAACAUGAGGAUCACCCAUGUGAGGAUAUCGAAAUUUAUAUUAAUAUUAAUAAUUCGAGAAGGCACAUUUU”, for which the “apparent Kd” value runs as follows: under setting [3], 142 nM; under setting [4], 137 nM.

Regarding “AGGUAGUCAGGAUAUUAUUUUUAGCGGGAUAACGCUGAGGGUGAGAAGGGACAUGAGGAUCACCCAUGUUUUGA”, the “apparent Kd” value runs as follows: under setting [3], 258 nM; under setting [4], 191 nM.

Take “GCCAGUUAUGUAGGAUAUGCGAGGCGAGCCUGAGCAGAAGGACAUGAGGAUCACCCAUGUAUUGCGGUUUGAGUACUGAUCGCU”: the “apparent Kd” value under setting [3] was determined as 38.1 nM and the “apparent Kd” value under setting [4] is 215 nM.

For the sequence “UGUUACUAGUAAGGAUAUACUUGCGAUAAGCUUGUAGAAGGUACAGUCUUUUGUAUAACACGUUUACAUGAGGAUCACCCAUGU”, the “apparent Kd” value under setting [1] is 6.94 nM and the “apparent Kd” value under setting [2] amounted to 6.01 nM.

As to “AAGUUUGUACGAGGAUAUCAGUUGUAUCUAAAUUCAACAUGAGGAUCACCCAUGUUGCAAUGGAGUGAGAAGGCGUGUGGGCAA”, the “apparent Kd” value is, setting by setting: under setting [1], 31.3 nM; under setting [2], 22.8 nM.

On to “CCGAAUGUCACAGGAUAUGGUCCGGGCACGCGACCAGAAGGGUGAUCUCACAUGAGGAUCACCCAUGUGCAGUUGUUAAGCUGC”, for which the “apparent Kd” value is, setting by setting: under setting [1], 23.8 nM; under setting [2], 106 nM.

What is called apparent Kd is the concentration giving half-maximal binding under the conditions of the assay.

For the origin of these results see the EternaBench riboswitch data.
